Six compounds from ChEMBL document CHEMBL4480370, “Synthesis and preliminary evaluation of the anti-cancer activity on A549 lung cancer cells of a series of unsaturated disulfides” (2019) can be followed below.

Assay [1] relates to A549. In words: Cytotoxicity against human A549 cells assessed as reduction in cell viability at 500 uM after 24 hrs by CellTiter-Glo luminescent assay. It counts as functional, cell-based. A digest of the protocol: (§1)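 A549 cells kept in RPMI 1640 with 10% fetal bovine serum and 100 units per ml penicillin–streptomycin. Each molecule was applied at 50, 100, 250 and 500 μM, with viability read at 24 or 48 h by CellTiter-Glo luminescence. Values are expressed relative to untreated control (C), as the mean of three repeats with relative standard deviation.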

For assay [2], the system named is A549. In words: Cytotoxicity against human A549 cells assessed as reduction in cell viability at 500 uM after 48 hrs by CellTiter-Glo luminescent assay relative to control. The assay is classed as functional. Summed up: as §1
On the technique in general: ATP-based viability assays read luminescence as a measure of living cells.

The test system of assay [3] is A549. Kind of assay: Cytotoxicity against human A549 cells assessed as reduction in cell viability at 50 uM after 48 hrs by CellTiter-Glo luminescent assay relative to control. The assay is classed as functional. Summed up: as §1
Assay [4] has as its system A549. Kind of assay: Cytotoxicity against human A549 cells assessed as reduction in cell viability after 24 hrs by CellTiter-Glo luminescent assay. The assay is classed as functional, cell-based. A digest of the protocol:
as §1

Assay [5] deals with A549. In words: Cytotoxicity against human A549 cells assessed as reduction in cell viability at 100 to 250 uM after 48 hrs by CellTiter-Glo luminescent assay. It counts as functional, cell-based. A digest of the protocol:
as §1

In assay [6] the test system is A549. Kind of assay: Cytotoxicity against human A549 cells assessed as reduction in cell viability at 50 to 500 uM by CellTiter-Glo luminescent assay. The assay is classed as functional, cell-based. The note with it: TDE = time-dependent effect. A digest of the protocol:
as §1

Assay [7] deals with A549. Kind of assay: Cytotoxicity against human A549 cells assessed as reduction in cell viability at 50 to 500 uM after 24 hrs by CellTiter-Glo luminescent assay. It counts as functional, cell-based. Summed up: as §1
Assay [8] has as its system A549. In words: Cytotoxicity against human A549 cells assessed as reduction in cell viability after 48 hrs by CellTiter-Glo luminescent assay. The assay is classed as functional, cell-based. A digest of the protocol:
as §1

Assay [9] relates to A549. In words: Cytotoxicity against human A549 cells assessed as reduction in cell viability at 250 uM after 48 hrs by CellTiter-Glo luminescent assay. It counts as functional, cell-based. Summed up:
as §1

The source made the active and inactive calls. The calls are words filed in the database; no cut-off is given here.

As to `CCCC=CCSSCC=CCCC` (mixture of isomers), the outcome in assay [1] was Active.

With `CCC/C=C/CSSC/C=C/CCC`, the outcome in [1] was Active.

For `C/C=C/CSSC/C=C/C`, the Activity in [2] is 84%; in [3], 70%; in assay [4], “Dose-dependent effect”; in [6], “Tde”. Also, the outcome in [5] was Active.

Regarding `C=CCCCCSSCCCCC=C`, in assay [7], the result was inactive.

For the compound `C=CCCSSCCC=C`, the Activity in assay [2] is 100%; in [8], “Dose-dependent effect”; in assay [3] it was 68%; in assay [4], “Dose-dependent effect”; in [6] it was “Tde”. Further, the result in [9] was Active.

With `C=CCSSCC=C` [DIALLYLDISULFIDE], the Activity in assay [2] is 65%; in [3] it was 54%; in [4], “Dose-dependent effect”; in assay [6], “Tde”.
